From ChEMBL document CHEMBL3867438, “Cytotoxic Tirucallane and Apotirucallane Triterpenoids from the Stems of Picrasma quassioides” (J Nat Prod, 2016)
Active and inactive are the calls of the source. The calls are words filed in the database; no cut-off is given here.

How the values were obtained:
MKN-28 [1] = assay: Induction of apoptosis in human MKN28 cells assessed as viable cells at 6 uM after 48 hrs by annexin V-FITC/PI staining based flow cytometry (reference value: 100%); format: functional; conditions: MKN-28, 48 h, read-out: Activity
Procedure, shortened: (§1)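 MKN-28 cells (3 × 10^5/well) treated at 2, 6 and 8 μM for 48 h. Stained with annexin V-FITC and PI using a kit per the maker's protocol, then analysed by flow cytometry. Apoptotic populations quantified, early and late apoptosis counted separately. Data given as mean with SD; one-way ANOVA with Tukey's post hoc test.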

MKN-28 [2] = assay: Induction of apoptosis in human MKN28 cells assessed as late apoptotic cells at 8 uM after 48 hrs by annexin V-FITC/PI staining based flow cytometry (reference value: 0%); format: functional; procedure, shortened: as §1
[3] = Cytotoxicity against human A549 cells assessed as inhibition of cell proliferation after 48 hrs by MTT assay; format: functional, cell-based; conditions: A549, 48 h
Procedure, shortened: (§2)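 Cells grown in DMEM with 10% FBS, 100 U/mL penicillin, 100 μg/mL streptomycin, 37 °C, 5% CO2. Seeded 5 × 10^3 cells/well, 12 h, then exposed to compounds for 48 h. MTT (5 mg/mL stock) added for 4 h at 37 °C, formazan dissolved in DMSO, absorbance read at 570 nm. IC50 relative to untreated control. Triplicate, repeated twice; cis-platinum as positive control.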

MKN-28 [4] = assay: Induction of mitochondrial apoptosis in human MKN28 cells assessed as increase in bax expression level at 2 to 8 uM after 48 hrs by Western blot analysis; format: functional, cell-based
Procedure, shortened: (§3)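 MKN-28 cells (1 × 10^6/dish) cultured with compound at 2, 6 and 8 μM for 48 h. Cells lysed for 30 min on ice in RIPA buffer with DTT, PMSF and phosphatase inhibitor, then spun at 14000g, 4 °C, 15 min. Protein measured by BCA. Blots probed for Bcl-2, Bax, Bad, cleaved and pro-caspase-3 and -9, with β-actin as loading control.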

MKN-28 [5] = assay: Induction of apoptosis in human MKN28 cells assessed as viable cells at 8 uM after 48 hrs by annexin V-FITC/PI staining based flow cytometry (reference value: 100%); format: functional; conditions: MKN-28, 48 h, read-out: Activity; procedure, shortened: as §1
MKN-28 [6] = assay: Induction of apoptosis in human MKN28 cells assessed as necrotic cells at 2 uM after 48 hrs by annexin V-FITC/PI staining based flow cytometry (reference value: 0%); format: functional; procedure, shortened: as §1
MKN-28 [7] = assay: Induction of apoptosis in human MKN28 cells assessed as late apoptotic cells at 6 uM after 48 hrs by annexin V-FITC/PI staining based flow cytometry (reference value: 0%); format: functional; procedure, shortened: as §1
MKN-28 [8] = assay: Induction of apoptosis in human MKN28 cells assessed as increase in late apoptotic cells after 48 hrs by annexin V-FITC/PI staining based flow cytometry; format: functional, cell-based; procedure, shortened: as §1
MKN-28 [9] = assay: Induction of mitochondrial apoptosis in human MKN28 cells assessed as caspase 3 activation at 2 to 8 uM after 48 hrs by Western blot analysis; format: functional, cell-based; procedure, shortened: as §3
MKN-28 [10] = assay: Induction of mitochondrial apoptosis in human MKN28 cells assessed as decrease in bcl-2 expression level at 2 to 8 uM after 48 hrs by Western blot analysis; format: functional, cell-based; procedure, shortened: as §3
MKN-28 [11] = assay: Induction of apoptosis in human MKN28 cells assessed as necrotic cells at 8 uM after 48 hrs by annexin V-FITC/PI staining based flow cytometry (reference value: 0%); format: functional; procedure, shortened: as §1
MKN-28 [12] = assay: Induction of mitochondrial apoptosis in human MKN28 cells assessed as caspase 9 activation at 2 to 8 uM after 48 hrs by Western blot analysis; format: functional, cell-based; procedure, shortened: as §3
[13] = Cytotoxicity against human MKN28 cells assessed as inhibition of cell proliferation after 48 hrs by MTT assay; format: functional, cell-based; conditions: MKN-28, 48 h; procedure, shortened: as §2
MKN-28 [14] = assay: Induction of apoptosis in human MKN28 cells assessed as late apoptotic cells at 2 uM after 48 hrs by annexin V-FITC/PI staining based flow cytometry (reference value: 0%); format: functional; procedure, shortened: as §1
MKN-28 [15] = assay: Induction of apoptosis in human MKN28 cells assessed as viable cells at 2 uM after 48 hrs by annexin V-FITC/PI staining based flow cytometry (reference value: 100%); format: functional; conditions: MKN-28, 48 h, read-out: Activity; procedure, shortened: as §1
MKN-28 [16] = assay: Induction of apoptosis in human MKN28 cells assessed as increase in early apoptotic cells after 48 hrs by annexin V-FITC/PI staining based flow cytometry; format: functional, cell-based; procedure, shortened: as §1
MKN-28 [17] = assay: Induction of mitochondrial apoptosis in human MKN28 cells assessed as increase in bad expression level at 2 to 8 uM after 48 hrs by Western blot analysis; format: functional, cell-based; procedure, shortened: as §3
MKN-28 [18] = assay: Induction of apoptosis in human MKN28 cells assessed as early apoptotic cells at 6 uM after 48 hrs by annexin V-FITC/PI staining based flow cytometry (reference value: 0.043%); format: functional; procedure, shortened: as §1
MKN-28 [19] = assay: Induction of apoptosis in human MKN28 cells assessed as early apoptotic cells at 2 uM after 48 hrs by annexin V-FITC/PI staining based flow cytometry (reference value: 0.043%); format: functional; procedure, shortened: as §1
MKN-28 [20] = assay: Induction of apoptosis in human MKN28 cells assessed as early apoptotic cells at 8 uM after 48 hrs by annexin V-FITC/PI staining based flow cytometry (reference value: 0.043%); format: functional; procedure, shortened: as §1
[21] = Cytotoxicity against human MCF7 cells assessed as inhibition of cell proliferation after 48 hrs by MTT assay; format: functional, cell-based; conditions: MCF7, 48 h; procedure, shortened: as §2
MKN-28 [22] = assay: Induction of apoptosis in human MKN28 cells assessed as necrotic cells at 6 uM after 48 hrs by annexin V-FITC/PI staining based flow cytometry (reference value: 0%); format: functional; procedure, shortened: as §1

## CCO[C@@H]1O[C@@H](C=C(C)C)C[C@H]1[C@@H]1CC=C2[C@]3(C)[C@H](O)C[C@H]4C(C)(C)[C@H](O)CC[C@]4(C)[C@H]3CC[C@]21C
MKN-28 [1]
  viability at 6 µM: 78.9%
MKN-28 [2]
  Activity: 21%
[3]
  IC50: 5.6 µM
MKN-28 [4]
  Activity: Active
MKN-28 [5]
  viability at 8 µM: 66%
MKN-28 [6]
  Activity: 0.869%
MKN-28 [7]
  Activity: 12.6%
MKN-28 [8]
  Activity: Dose-dependent effect
MKN-28 [9]
  Activity: Active
MKN-28 [10]
  Activity: Active
MKN-28 [11]
  Activity: 0.685%
MKN-28 [12]
  Activity: Active
[13]
  IC50: 2.5 µM
MKN-28 [14]
  Activity: 2.69%
MKN-28 [15]
  viability at 2 µM: 93.2%
MKN-28 [16]
  Activity: Dose-dependent effect
MKN-28 [17]
  Activity: Active
MKN-28 [18]
  Activity: 5.76%
MKN-28 [19]
  Activity: 3.21%
MKN-28 [20]
  Activity: 12.4%
[21]
  IC50: 9.1 µM
MKN-28 [22]
  Activity: 2.51%
